From ChEMBL document CHEMBL4765360, “Design, synthesis and biological evaluation of novel potent STAT3 inhibitors based on BBI608 for cancer therapy” (Eur J Med Chem, 2020) come the findings set out here.

Activity calls are given as the source filed them. The calls are words filed in the database; no cut-off is given here.

The subject of experiment [1] is MDA-MB-231. In words: Antiproliferative activity against human MDA-MB-231 cells overexpressing STAT3 assessed as reduction in cell growth incubated for 48 hrs by CCK-8 assay. It is filed as functional, cell-based. As to conditions: MDA-MB-231, 48 h. The method in brief:
(§1)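 Cells seeded at 5000-7000/well and allowed to settle for 8 h at 37 °C, 5% CO2. Graded compound concentrations were then added in triplicate (DMSO <0.1%) for 48 h. Medium was replaced with 10% CCK-8 for 4 h (MDA-MB-231, MDA-MB-468) or 1 h (HepG2), and A450 was read. IC50 is mean ± SD of at least three independent experiments. HepG2 was grown in high-glucose DMEM with 10% FBS.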
A general note: Tetrazolium dyes change colour on reduction, which living cells bring about.

The test system of a further experiment is MDA-MB-468. Kind of experiment: Antiproliferative activity against human MDA-MB-468 cells overexpressing STAT3 assessed as reduction in cell growth incubated for 48 hrs by CCK-8 assay. The experiment is classed as functional, cell-based. As to conditions: MDA-MB-468, 48 h. The method in brief:
as §1

For another experiment, the system named is HepG2. Kind of experiment: Antiproliferative activity against human HepG2 cells overexpressed STAT3 assessed as reduction in cell growth incubated for 48 hrs by CCK-8 assay. It is filed as functional, cell-based. The note with it: HepG2, 48 h. In a few lines: as §1
The target in experiment [2] is T1, Signal transducer and activator of transcription 3 (Homo sapiens, UniProt P40763). In words: Displacement of 5-FAM-GpYLPQTV-NH2 from His-tagged STAT3 (unknown origin) (127 to 722 residues) incubated for 30 mins followed by fluorescent peptide probe addition and measured after 1 hr by fluorescence polarization based competition binding assay. (In general: In fluorescence polarisation assays a small probe gives low polarisation when free and higher when bound to something large.)
T1 sequence (P40763 whole entry, the tested form may be a part): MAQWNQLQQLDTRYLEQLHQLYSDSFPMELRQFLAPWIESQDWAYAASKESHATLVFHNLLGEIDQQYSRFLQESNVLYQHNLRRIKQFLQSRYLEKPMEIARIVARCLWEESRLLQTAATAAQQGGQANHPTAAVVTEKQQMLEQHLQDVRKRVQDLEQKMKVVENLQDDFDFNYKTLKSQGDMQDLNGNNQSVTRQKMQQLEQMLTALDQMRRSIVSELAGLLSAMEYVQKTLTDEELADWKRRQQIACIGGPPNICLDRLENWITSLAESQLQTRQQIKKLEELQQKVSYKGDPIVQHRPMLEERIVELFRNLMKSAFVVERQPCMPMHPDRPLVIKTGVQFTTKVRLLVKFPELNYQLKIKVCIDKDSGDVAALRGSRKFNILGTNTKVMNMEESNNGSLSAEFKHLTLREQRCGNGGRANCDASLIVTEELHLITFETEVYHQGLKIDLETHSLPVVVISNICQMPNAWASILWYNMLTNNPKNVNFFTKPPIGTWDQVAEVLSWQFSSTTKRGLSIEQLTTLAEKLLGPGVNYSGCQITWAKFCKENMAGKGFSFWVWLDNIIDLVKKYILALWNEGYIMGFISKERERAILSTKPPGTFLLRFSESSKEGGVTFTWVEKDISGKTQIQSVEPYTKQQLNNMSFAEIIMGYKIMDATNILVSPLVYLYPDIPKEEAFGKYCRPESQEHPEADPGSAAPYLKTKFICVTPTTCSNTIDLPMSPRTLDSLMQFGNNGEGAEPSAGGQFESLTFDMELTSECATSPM

For experiment [3], the target named is T1, Signal transducer and activator of transcription 3. In words: Inhibition of STAT3 in human MDA-MB-231 cells assessed as reduction in STAT3 Y705 phosphorylation incubated for 24 hrs by Western blot analysis. The experiment is classed as cell-based. As to conditions: dose 0.75-3 µM. The method in brief: (§2)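 MDA-MB-231 cells treated with a range of concentrations for 24 h. RIPA lysates with PMSF, 40 µg protein/lane, on 10% SDS-PAGE, then PVDF. Blocked in 5% milk/TBST for 2 h. Primary antibodies to STAT3, p-STAT3(Y705), STAT1, p-STAT1(Y701), c-Myc and Cyclin D1 overnight at 4 °C; GAPDH as loading control. HRP secondary for 1 h; ECL detection.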
(Immunoblotting shows a protein as a band on a membrane.)

Experiment [4] has as its system MDA-MB-231. In words: Effect on STAT3 expression in human MDA-MB-231 cells at 0.75 to 3 uM incubated for 24 hrs by Western blot analysis. The note with it: dose 0.75-3 µM. The experiment is classed as functional, cell-based. In a few lines: as §2
In experiment [5] the target is T1, Signal transducer and activator of transcription 3. Kind of experiment: Inhibition of STAT3 in human MDA-MB-231 cells assessed as reduction in c-myc expression incubated for 24 hrs by Western blot analysis. The experiment is classed as cell-based. The note with it: dose 0.75-3 µM. In a few lines: as §2
The target is the same in experiment [6]. Kind of experiment: Inhibition of STAT3 in human MDA-MB-231 cells assessed as reduction in Cyclin D1 expression incubated for 24 hrs by Western blot analysis. The experiment is classed as cell-based. As to conditions: dose 0.75-3 µM. In a few lines: as §2
For experiment [7], the target named is T2, Signal transducer and activator of transcription 1-alpha/beta (Homo sapiens) (UniProt P42224).
T2 sequence (whole entry): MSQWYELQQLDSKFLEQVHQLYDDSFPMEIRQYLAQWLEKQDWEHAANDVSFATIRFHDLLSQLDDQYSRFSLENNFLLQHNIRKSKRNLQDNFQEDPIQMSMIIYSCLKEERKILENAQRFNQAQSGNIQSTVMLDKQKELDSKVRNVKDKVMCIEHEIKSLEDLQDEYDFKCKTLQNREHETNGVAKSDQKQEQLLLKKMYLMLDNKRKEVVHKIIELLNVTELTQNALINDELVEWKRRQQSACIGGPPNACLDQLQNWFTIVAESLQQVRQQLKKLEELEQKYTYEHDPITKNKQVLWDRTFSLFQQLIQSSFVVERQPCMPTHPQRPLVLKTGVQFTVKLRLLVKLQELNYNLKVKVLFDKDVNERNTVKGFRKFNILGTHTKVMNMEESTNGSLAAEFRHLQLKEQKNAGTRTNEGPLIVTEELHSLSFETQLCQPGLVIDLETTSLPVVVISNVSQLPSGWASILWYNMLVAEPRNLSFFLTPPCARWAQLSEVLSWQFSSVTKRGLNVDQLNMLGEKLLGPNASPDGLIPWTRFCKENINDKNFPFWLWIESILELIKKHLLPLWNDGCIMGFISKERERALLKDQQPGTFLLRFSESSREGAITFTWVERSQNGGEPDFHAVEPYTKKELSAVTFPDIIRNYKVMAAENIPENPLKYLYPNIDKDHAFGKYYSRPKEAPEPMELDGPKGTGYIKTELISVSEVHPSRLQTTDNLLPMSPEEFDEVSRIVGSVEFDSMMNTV
Kind of experiment: Inhibition of STAT1 in human MDA-MB-231 cells assessed as reduction in STAT1 Y701 phosphorylation at 0.75 to 3 uM incubated for 24 hrs by Western blot analysis. The note with it: dose 0.75-3 µM. The experiment is classed as cell-based. In a few lines:
as §2

The subject of experiment [8] is MDA-MB-231. In words: Effect on STAT1 expression in human MDA-MB-231 cells at 0.75 to 3 uM incubated for 24 hrs by Western blot analysis. The experiment is classed as functional, cell-based. The note with it: dose 0.75-3 µM. The method in brief: as §2

With `CC(=O)c1cc2c(o1)C(=O)C(NC1CCCC1)=CC2=O`, the IC50 in the experiment with MDA-MB-231 [1] came to 1230 nM; with MDA-MB-468 it was 2470 nM; in the experiment on HepG2, 7170 nM.

For the molecule `CC(=O)c1cc2c(o1)C(=O)C(Nc1ccccc1)=CC2=O`, the figures for the IC50 in the experiment on MDA-MB-231 [1], with MDA-MB-468 and in the experiment on HepG2 were 1140 nM, 1030 nM and 1540 nM, respectively.

For `O=[N+]([O-])c1ccc2c(c1)S(=O)(=O)C=C2`, the IC50 in the experiment with MDA-MB-231 [1] was determined as 2640 nM; with MDA-MB-468, 1920 nM.

`CC(=O)c1cc2c(o1)C(=O)c1ccccc1C2=O` [NAPABUCASIN]: the IC50 in the experiment with MDA-MB-231 [1] is 700 nM; in the experiment with HepG2 it was 840 nM.

For `CC(=O)c1cc2c(o1)C(=O)C(Nc1ccc(C)cc1)=CC2=O`, the IC50 in the experiment on MDA-MB-231 [1] was found to be 900 nM; in the experiment on MDA-MB-468 it was 3120 nM; with HepG2 it was 1850 nM.

In the case of `CC(=O)c1cc2c(o1)C(=O)C(Nc1ccc(F)cc1)=CC2=O`, the results for the IC50 in the experiment with MDA-MB-231 [1], in the experiment with MDA-MB-468 and with HepG2 were 3210 nM, 7770 nM and 8010 nM, respectively.

As to `COc1cccc(NC2=CC(=O)c3cc(C(C)=O)oc3C2=O)c1`, the IC50 was determined as 1480 nM with MDA-MB-231 [1], 1550 nM in the experiment with MDA-MB-468 and 2360 nM with HepG2.

On to `CC(=O)c1cc2c(o1)C(=O)C(Nc1cccc(F)c1)=CC2=O`, for which the IC50 was 3500 nM with MDA-MB-231 [1], 2500 nM in the experiment on MDA-MB-468 and 5340 nM in the experiment on HepG2.

With `CC(=O)c1cc2c(o1)C(=O)C(Nc1ccc(OC(C)C)cc1)=CC2=O`, the IC50 in the experiment on MDA-MB-231 [1] worked out at 1110 nM; with MDA-MB-468, 1180 nM; in the experiment on HepG2, 1040 nM.

As to `CC(=O)c1cc2c(o1)C(=O)C(NC1CCOCC1)=CC2=O`, the IC50 with MDA-MB-231 [1] is 2070 nM; in the experiment on MDA-MB-468 it was 3230 nM; in the experiment on HepG2, 6800 nM.

Consider `CC(=O)c1cc2c(o1)C(=O)C(NC1CCCCC1)=CC2=O`, for which the IC50 in the experiment on MDA-MB-231 [1] was determined as 2880 nM; with MDA-MB-468 it was 4130 nM; with HepG2, 6550 nM.

For `COc1cc(C)c(NC2=CC(=O)c3cc(C(C)=O)oc3C2=O)c(C)c1`, the IC50 came to 670 nM in the experiment on MDA-MB-231 [1], 1530 nM in the experiment with MDA-MB-468 and 2010 nM in the experiment on HepG2.

Take `CC(=O)c1cc2c(o1)C(=O)C(Nc1ccccc1F)=CC2=O`: the results for the IC50 in the experiment on MDA-MB-231 [1], in the experiment on MDA-MB-468 and in the experiment on HepG2 were 2340 nM, 2000 nM and 2550 nM, respectively.

`CC(=O)c1cc2c(o1)C(=O)C(Nc1cccc(C(F)(F)F)c1)=CC2=O`: the IC50 amounted to 1510 nM with MDA-MB-231 [1], 1160 nM in the experiment with MDA-MB-468 and 1990 nM in the experiment with HepG2.

Turning to `CC(=O)c1cc2c(o1)C(=O)C(Nc1ccc(N(C)C)cc1)=CC2=O`, the figures for the IC50 in the experiment on MDA-MB-231 [1], in the experiment on MDA-MB-468 and in the experiment on HepG2 were 1530 nM, 1830 nM and 1510 nM, respectively.

Consider `CC(=O)c1cc2c(o1)C(=O)C(Nc1ccc(C(F)(F)F)cc1)=CC2=O`, for which the IC50 is 3700 nM in the experiment with MDA-MB-231 [1], 2270 nM with MDA-MB-468 and 6170 nM in the experiment with HepG2.

Regarding `CCc1ccccc1NC1=CC(=O)c2cc(C(C)=O)oc2C1=O`, the values for the IC50 with MDA-MB-231 [1], in the experiment on MDA-MB-468 and in the experiment with HepG2 were 2000 nM, 2460 nM and 3380 nM, respectively.

For the molecule `CC(=O)c1cc2c(o1)C(=O)C(Nc1cc(C)cc(F)c1)=CC2=O`, the IC50 amounted to 2620 nM with MDA-MB-231 [1], 2110 nM in the experiment on MDA-MB-468 and 5660 nM in the experiment with HepG2.

Take `CC(=O)c1cc2c(o1)C(=O)C(NC1CC1)=CC2=O`: the IC50 is 940 nM in the experiment on MDA-MB-231 [1], 1970 nM with MDA-MB-468 and 1830 nM in the experiment with HepG2.

Take `CC(=O)c1cc2c(o1)C(=O)C(Nc1ccc(C)c(C)c1)=CC2=O`: the figures for the IC50 in the experiment on MDA-MB-231 [1], in the experiment on MDA-MB-468 and in the experiment with HepG2 were 2540 nM, 1850 nM and 8120 nM, respectively.

For the molecule `CC(=O)c1cc2c(o1)C(=O)C(Nc1ccccc1C)=CC2=O`, the IC50 with MDA-MB-231 [1] was determined as 560 nM; with MDA-MB-468, 730 nM; with HepG2, 1210 nM; in experiment [2], 5550 nM. Moreover, the inhibition result in experiment [2] (time 1.5 hrs), in experiment [3], in [5] and in experiment [6] was “Dose-dependent effect” each time. For the same molecule, the outcome in the experiment with MDA-MB-231 [4] and in the experiment on MDA-MB-231 [8] was inactive. In experiment [7], the inhibition result was “inactive”.

Consider `COc1ccc(NC2=CC(=O)c3cc(C(C)=O)oc3C2=O)c(C)c1`, for which the IC50 in the experiment with MDA-MB-231 [1] was 2460 nM; in the experiment on MDA-MB-468, 2920 nM; in the experiment on HepG2 it was 5900 nM.

Take `CC(=O)c1cc2c(o1)C(=O)C(NC1CCC1)=CC2=O`: the IC50 in the experiment on MDA-MB-231 [1] amounted to 4870 nM; with MDA-MB-468 it was 8840 nM; in the experiment with HepG2, 6750 nM.

`CC(=O)c1cc2c(o1)C(=O)C(Nc1c(C)cccc1C)=CC2=O`: the IC50 with MDA-MB-231 [1] was determined as 1880 nM; in the experiment with MDA-MB-468, 3300 nM; with HepG2, 8030 nM.

Consider `CC(=O)c1cc2c(o1)C(=O)C(Nc1ccccc1C(F)(F)F)=CC2=O`, for which the IC50 with MDA-MB-231 [1] is 3120 nM; with MDA-MB-468 it was 1750 nM; with HepG2, 4040 nM.

On to `COc1ccccc1NC1=CC(=O)c2cc(C(C)=O)oc2C1=O`, for which the IC50 in the experiment on MDA-MB-231 [1] came to 920 nM; in the experiment on MDA-MB-468, 1050 nM; in the experiment on HepG2 it was 2410 nM.

Regarding `CC(=O)c1cc2c(o1)C(=O)C(Nc1cccc(C)c1)=CC2=O`, the IC50 in the experiment on MDA-MB-231 [1] came out at 2620 nM; in the experiment on MDA-MB-468, 4540 nM; with HepG2, 5500 nM.

For orientation: IC50 means the midpoint of a concentration-inhibition curve.
